# Assay results published in ChEMBL document CHEMBL3044709, “Antimicrobial furostanol saponins from the seeds of Capsicum annuum L. var. acuminatum” (2002).
# Columns and labels:
# Type in all cases: functional
# [1] = system: Bacillus licheniformis; experiment: Antimicrobial activity against Bacillus licheniformis DSM 13=ATCC 14580 after 48 hr by agar dilution method; conditions: DSM 13 = ATCC 14580, 48 h
# Outline: (§1)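 Agar dilution on standard plate count agar: 0.5 mL of a 2-fold serial dilution of sample mixed into 9.5 mL medium, poured into Petri dishes, organism streaked on the surface. Incubated at 28 °C (36 and 48 h). MIC is the lowest tested concentration with no visible growth.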
# [2] = system: Lacticaseibacillus rhamnosus; experiment: Antimicrobial activity against Lactobacillus rhamnosus DSM 20021 after 48 hr by agar dilution method; conditions: DSM 20021, 48 h; outline: as §1
# [3] = system: Stutzerimonas stutzeri; experiment: Antimicrobial activity against Pseudomonas stutzeri ATCC 962 after 48 hr by agar dilution method; conditions: ATCC 962, 48 h; outline: as §1
# [4] = system: Trichoderma viride; experiment: Antimicrobial activity against Hypocrea rufa ATCC 28020 after 48 hr by agar dilution method; conditions: ATCC 28020, 48 h
# Outline: (§2)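 Fungi tested by agar dilution in malt agar. Serial 2-fold sample dilutions (0.5 mL) were mixed with 9.5 mL medium and plated, then streaked with the organism. Incubation at 28 °C for 36 and 48 h. MIC is the lowest tested concentration without growth.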
# [5] = system: Pseudomonas aeruginosa; experiment: Antimicrobial activity against Pseudomonas aeruginosa DSM 1117 after 48 hr by agar dilution method; conditions: DSM 1117, 48 h; outline: as §1
# [6] = system: Rhizopus arrhizus; experiment: Antimicrobial activity against Rhizopus oryzae ATCC 56536 after 48 hr by agar dilution method; conditions: ATCC 56536, 48 h; outline: as §2
# [7] = system: Bacillus cereus; experiment: Antimicrobial activity against Bacillus cereus DSM 345 after 48 hr by agar dilution method; conditions: DSM 345, 48 h; outline: as §1
# [8] = system: Staphylococcus aureus; experiment: Antimicrobial activity against Staphylococcus aureus subsp. aureus DSM 346 after 48 hr by agar dilution method; conditions: DSM 346, 48 h; outline: as §1
# [9] = system: Escherichia coli; experiment: Antimicrobial activity against Escherichia coli DSM 682 after 48 hr by agar dilution method; conditions: DSM 682, 48 h; outline: as §1
# [10] = system: Lactiplantibacillus plantarum; experiment: Antimicrobial activity against Lactobacillus plantarum DSM 20174 after 48 hr by agar dilution method; conditions: DSM 20174, 48 h; outline: as §1
# [11] = system: Bacillus subtilis; experiment: Antimicrobial activity against Bacillus subtilis DSM 345 after 48 hr by agar dilution method; conditions: DSM 345, 48 h; outline: as §1
# [12] = system: Staphylococcus epidermidis; experiment: Antimicrobial activity against Staphylococcus epidermidis DSM 1798 after 48 hr by agar dilution method; conditions: DSM 1798, 48 h; outline: as §1
# [13] = system: Enterococcus faecalis; experiment: Antimicrobial activity against Enterococcus faecalis DSM 2570 after 48 hr by agar dilution method; conditions: DSM 2570, 48 h; outline: as §1
# [14] = system: Micrococcus luteus; experiment: Antimicrobial activity against Micrococcus luteus DSM 348 after 48 hr by agar dilution method; conditions: DSM 348, 48 h; outline: as §1
# [15] = system: Limosilactobacillus fermentum; experiment: Antimicrobial activity against Lactobacillus fermentum DSM 20052 after 48 hr by agar dilution method; conditions: DSM 20052, 48 h; outline: as §1
# [16] = system: Penicillium expansum; experiment: Antimicrobial activity against Penicillium expansum ATCC 7861 after 48 hr by agar dilution method; conditions: ATCC 7861, 48 h; outline: as §2
# [17] = system: Lacticaseibacillus casei; experiment: Antimicrobial activity against Lactobacillus casei DSM 20011 after 48 hr by agar dilution method; conditions: DSM 20011, 48 h; outline: as §1
# [18] = system: Escherichia coli; experiment: Antimicrobial activity against Escherichia coli ATCC 35346 after 48 hr by agar dilution method; conditions: ATCC 35346, 48 h; outline: as §1
# [19] = system: Setophoma terrestris; experiment: Antimicrobial activity against Setophoma terrestris ATCC 11321 after 48 hr by agar dilution method; conditions: ATCC 11321, 48 h; outline: as §2
MIC [1],MIC [2],MIC [3],MIC [4],MIC [5],MIC [6],MIC [7],MIC [8],MIC [9],MIC [11],MIC [12],MIC [13],MIC [14],MIC [15],MIC [16],MIC [17],MIC [18],MIC [19],SMILES,MIC [10]
> 1000 µg/mL,1000 µg/mL,> 1000 µg/mL,1000 µg/mL,> 1000 µg/mL,1000 µg/mL,1000 µg/mL,> 1000 µg/mL,1000 µg/mL,> 1000 µg/mL,> 1000 µg/mL,> 1000 µg/mL,> 1000 µg/mL,1000 µg/mL,1000 µg/mL,1000 µg/mL,1000 µg/mL,1000 µg/mL,C[C@H](CCC1(O)O[C@H]2C[C@H]3[C@@H]4CC[C@H]5C[C@@H](O[C@@H]6O[C@H](CO)[C@H](O[C@@H]7O[C@H](CO)[C@@H](O)[C@H](O[C@@H]8O[C@H](CO)[C@@H](O)[C@H](O)[C@H]8O)[C@H]7O[C@@H]7O[C@H](CO)[C@@H](O)[C@H](O[C@@H]8O[C@H](CO)[C@@H](O)[C@H](O)[C@H]8O)[C@H]7O)[C@H](O)[C@H]6O)CC[C@]5(C)[C@H]4CC[C@]3(C)[C@H]2[C@@H]1C)CO[C@@H]1O[C@H](CO)[C@@H](O)[C@H](O)[C@H]1O (stereo partly drawn) [CAPSICOSIDE G],1000 µg/mL
> 1000 µg/mL,1000 µg/mL,> 1000 µg/mL,1000 µg/mL,> 1000 µg/mL,1000 µg/mL,1000 µg/mL,> 1000 µg/mL,1000 µg/mL,> 1000 µg/mL,> 1000 µg/mL,> 1000 µg/mL,> 1000 µg/mL,1000 µg/mL,1000 µg/mL,1000 µg/mL,1000 µg/mL,1000 µg/mL,C=C[C@](C)(CC/C=C(\C)CC/C=C(\C)CC/C=C(/C)CO[C@@H]1O[C@@H](C)[C@H](O)[C@@H](O[C@@H]2O[C@H](CO[C@@H]3O[C@@H](C)[C@H](O)[C@@H](O)[C@H]3O)[C@@H](O)[C@H](O)[C@H]2O)[C@H]1O)O[C@@H]1O[C@H](CO)[C@@H](O)[C@H](O)[C@H]1O[C@@H]1O[C@H](CO)[C@@H](O)[C@H](O)[C@H]1O [CAPSIANOSIDE II],1000 µg/mL
> 1000 µg/mL,1000 µg/mL,> 1000 µg/mL,,> 1000 µg/mL,,1000 µg/mL,> 1000 µg/mL,1000 µg/mL,> 1000 µg/mL,> 1000 µg/mL,> 1000 µg/mL,> 1000 µg/mL,1000 µg/mL,,1000 µg/mL,1000 µg/mL,,COC1(CC[C@@H](C)CO[C@@H]2O[C@H](CO)[C@@H](O)[C@H](O)[C@H]2O)O[C@H]2C[C@H]3[C@@H]4CC[C@H]5C[C@@H](O[C@@H]6O[C@H](CO)[C@H](O[C@@H]7O[C@H](CO)[C@@H](O)[C@H](O[C@@H]8OC[C@@H](O)[C@H](O)[C@H]8O)[C@H]7O[C@@H]7O[C@H](CO)[C@@H](O)[C@H](O[C@@H]8O[C@H](CO)[C@@H](O)[C@H](O)[C@H]8O)[C@H]7O)[C@H](O)[C@H]6O)CC[C@]5(C)[C@H]4CC[C@]3(C)[C@H]2[C@@H]1C (stereo partly drawn) [22-O-METHYL-CAPSICOSIDE D],1000 µg/mL
> 1000 µg/mL,1000 µg/mL,> 1000 µg/mL,,> 1000 µg/mL,,1000 µg/mL,> 1000 µg/mL,1000 µg/mL,> 1000 µg/mL,> 1000 µg/mL,> 1000 µg/mL,> 1000 µg/mL,1000 µg/mL,,1000 µg/mL,1000 µg/mL,,CC1=C(CC[C@@H](C)CO[C@@H]2O[C@H](CO)[C@@H](O)[C@H](O)[C@H]2O)O[C@H]2C[C@H]3[C@@H]4CC[C@H]5C[C@@H](O[C@@H]6O[C@H](CO)[C@H](O[C@@H]7O[C@H](CO)[C@@H](O)[C@H](O[C@@H]8O[C@H](CO)[C@@H](O)[C@H](O)[C@H]8O)[C@H]7O[C@@H]7O[C@H](CO)[C@@H](O)[C@H](O[C@@H]8O[C@H](CO)[C@@H](O)[C@H](O)[C@H]8O)[C@H]7O)[C@H](O)[C@H]6O)[C@H](O)C[C@]5(C)[C@H]4CC[C@]3(C)[C@@H]12 [Capsicoside F],1000 µg/mL
